In ChEMBL document CHEMBL1152541, “Staurosporine tethered peptide ligands that target cAMP-dependent protein kinase (PKA): optimization and selectivity profiling” (Bioorg Med Chem, 2009):
*1 amine or outer side, *2 acyl side, *3 side chain or, on linkers, in order; H or OH if unused. Where a SMILES comes first, the peptide text is derived from it. Bridges are numbered along the chain shown (N, C = ends). [ ]: non-standard residue; d: D form. The star is where a group is joined. Staurosporine = CO[C@@H]1[C@H](N(C)*)C[C@H]2O[C@]1(C)n1c3ccccc3c3c4c(c5c6ccccc6n2c5c31)C(=O)NC4; Suc = O=C(CCC(=O)[*:2])[*:1]; Dap = NC[C@H](N)C(=O)O; βAla = NCCC(=O)O

Experiments:
[1] = target: T1, Serine/threonine-protein kinase DCLK1 (Homo sapiens) (UniProt O15075); assay: Binding affinity to human DCAMKL1 at 500 nM by cell-based competition binding assay relative to control in presence of DTT
T1 sequence (whole entry): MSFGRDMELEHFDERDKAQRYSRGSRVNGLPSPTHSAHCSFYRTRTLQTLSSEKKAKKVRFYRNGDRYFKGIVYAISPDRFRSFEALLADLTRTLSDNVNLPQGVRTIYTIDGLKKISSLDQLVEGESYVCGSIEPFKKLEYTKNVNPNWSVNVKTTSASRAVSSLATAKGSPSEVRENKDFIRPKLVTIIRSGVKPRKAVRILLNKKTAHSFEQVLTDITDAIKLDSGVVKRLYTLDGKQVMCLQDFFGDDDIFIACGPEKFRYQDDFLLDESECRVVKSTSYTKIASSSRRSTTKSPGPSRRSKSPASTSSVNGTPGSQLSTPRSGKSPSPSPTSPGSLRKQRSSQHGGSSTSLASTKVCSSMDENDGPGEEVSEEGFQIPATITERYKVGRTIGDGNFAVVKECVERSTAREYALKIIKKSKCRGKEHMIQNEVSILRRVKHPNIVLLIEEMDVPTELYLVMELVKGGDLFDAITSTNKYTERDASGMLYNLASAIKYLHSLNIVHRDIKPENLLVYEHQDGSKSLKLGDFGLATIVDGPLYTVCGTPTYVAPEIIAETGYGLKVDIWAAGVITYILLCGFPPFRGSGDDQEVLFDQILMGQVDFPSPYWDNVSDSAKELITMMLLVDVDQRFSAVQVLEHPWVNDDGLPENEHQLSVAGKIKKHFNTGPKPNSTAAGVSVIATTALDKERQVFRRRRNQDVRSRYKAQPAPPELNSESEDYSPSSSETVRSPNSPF
Summary of the method: (§1)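 Commercial (Ambit) competitive kinase-binding panel of 90 kinases measured the binding profile. Run under reducing conditions of 7.5 mM DTT. Binding is expressed relative to control.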

[2] = target: Angiopoietin-1 receptor (Homo sapiens) (UniProt Q02763); assay: Binding affinity to human TIE2 at 500 nM by cell-based competition binding assay relative to control in presence of DTT
[3] = target: High affinity nerve growth factor receptor (Homo sapiens) (UniProt P04629); assay: Binding affinity to human TRKA at 500 nM by cell-based competition binding assay relative to control in presence of DTT
[4] = target: T2, Tyrosine-protein kinase ZAP-70 (Homo sapiens) (UniProt P43403); assay: Binding affinity to human ZAP70 at 500 nM by cell-based competition binding assay relative to control in presence of DTT
T2 sequence (whole entry): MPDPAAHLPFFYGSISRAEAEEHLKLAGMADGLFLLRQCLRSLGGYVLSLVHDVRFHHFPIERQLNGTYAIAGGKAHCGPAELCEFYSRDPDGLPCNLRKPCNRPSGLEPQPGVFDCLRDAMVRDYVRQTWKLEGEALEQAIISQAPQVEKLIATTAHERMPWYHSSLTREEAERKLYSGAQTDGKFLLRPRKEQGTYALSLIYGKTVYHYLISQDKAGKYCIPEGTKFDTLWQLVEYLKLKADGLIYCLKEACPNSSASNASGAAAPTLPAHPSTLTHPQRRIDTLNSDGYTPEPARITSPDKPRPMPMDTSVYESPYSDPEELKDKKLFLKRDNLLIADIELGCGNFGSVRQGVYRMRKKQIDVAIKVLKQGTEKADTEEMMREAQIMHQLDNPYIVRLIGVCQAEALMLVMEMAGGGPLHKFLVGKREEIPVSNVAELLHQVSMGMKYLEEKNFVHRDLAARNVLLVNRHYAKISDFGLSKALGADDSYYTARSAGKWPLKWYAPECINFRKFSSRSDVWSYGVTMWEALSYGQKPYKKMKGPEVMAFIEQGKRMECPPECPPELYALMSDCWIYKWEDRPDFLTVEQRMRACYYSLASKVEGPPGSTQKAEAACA

[5] = target: Cyclin-dependent kinase 7 (Homo sapiens) (UniProt P50613); assay: Binding affinity to human CDK7 at 500 nM by cell-based competition binding assay relative to control in presence of DTT; summary of the method: as §1
[6] = target: Receptor-type tyrosine-protein kinase FLT3 (Homo sapiens) (UniProt P36888); assay: Binding affinity to human FLT3 at 500 nM by cell-based competition binding assay relative to control in presence of DTT; summary of the method: as §1
[7] = target: Serine/threonine-protein kinase PAK 1 (Homo sapiens) (UniProt Q13153); assay: Binding affinity to human PAK1 at 500 nM by cell-based competition binding assay relative to control in presence of DTT
[8] = target: Serine/threonine-protein kinase PAK 2 (Homo sapiens) (UniProt Q13177); assay: Binding affinity to human PAK2 at 500 nM by cell-based competition binding assay relative to control in presence of DTT
[9] = target: Mitogen-activated protein kinase 14 (Homo sapiens) (UniProt Q16539); assay: Binding affinity to human p38alpha at 200 nM by cell-based competition binding assay relative to control in presence of DTT
[10] = target: Serine/threonine-protein kinase pim-1 (Homo sapiens) (UniProt P11309); assay: Binding affinity to human PIM1 at 200 nM by cell-based competition binding assay relative to control in presence of DTT
[11] = target: Proto-oncogene tyrosine-protein kinase Src (Homo sapiens) (UniProt P12931); assay: Binding affinity to human SRC at 200 nM by cell-based competition binding assay relative to control in presence of DTT
[12] = target: Angiopoietin-1 receptor (Homo sapiens) (UniProt Q02763); assay: Binding affinity to human TIE2 at 200 nM by cell-based competition binding assay relative to control in presence of DTT
[13] = test system: Epidermal growth factor receptor (Homo sapiens), P00533 [L858R]; assay: Binding affinity to human EGFR L858R mutant at 50 nM by cell-based competition binding assay relative to control in presence of DTT; summary of the method: as §1
[14] = target: Mitogen-activated protein kinase kinase kinase 9 (Homo sapiens) (UniProt P80192); assay: Binding affinity to human MLK1 at 50 nM by cell-based competition binding assay relative to control in presence of DTT
[15] = target: Cyclin-dependent kinase 16 (Homo sapiens) (UniProt Q00536); assay: Binding affinity to human PCTK1 at 50 nM by cell-based competition binding assay relative to control in presence of DTT
[16] = target: Phosphatidylinositol 4-phosphate 3-kinase C2 domain-containing subunit beta (Homo sapiens) (UniProt O00750); assay: Binding affinity to human PIK3C2beta at 50 nM by cell-based competition binding assay relative to control in presence of DTT

## CO[C@@H]1[C@H](N(C)C(=O)CCC(=O)NCCC(=O)NCCC(=O)NCCC(N)=O)C[C@H]2O[C@]1(C)n1c3ccccc3c3c4c(c5c6ccccc6n2c5c31)C(=O)NC4
[1]
  Activity: 100%
[2]
  Activity: 38%
[3]
  Activity: 13%
[4]
  Activity: 2.2%
[5]
  Activity: 100%
[6]
  Activity: 0.35%
[7]
  Activity: 4%
[8]
  Activity: 14%

## CO[C@@H]1[C@H](N(C)C(=O)CCC(=O)NCCC(=O)NCCC(=O)NCCC(=O)NCCC(=O)NCCC(=O)NCCC(=O)NCCC(=O)N[C@H]2CSSC[C@@H](C(=O)NCC(N)=O)NC(=O)CNC(=O)[C@H](Cc3ccccc3)NC(=O)[C@H](C(C)C)NC(=O)[C@H](CCCNC(=N)N)NC(=O)[C@H](Cc3ccccc3)NC(=O)[C@H](C(C)C)NC2=O)C[C@H]2O[C@]1(C)n1c3ccccc3c3c4c(c5c6ccccc6n2c5c31)C(=O)NC4 ({Staurosporine-Suc-βAla-βAla-βAla-βAla-βAla-βAla-βAla}-CVFRVFGCG-NH2; disulfide 1-8)
[9]
  Activity: 89%
[10]
  Activity: 53%
[11]
  Activity: 100%
[12]
  Activity: 65%

## CO[C@@H]1[C@H](N(C)C(=O)CCC(=O)NCCC(=O)NCCC(=O)NCCC(=O)NCCC(=O)NCCC(=O)NCCC(=O)NCCC(=O)N[C@H]2CNC(=O)C[C@@H](C(N)=O)NC(=O)CNC(=O)[C@H](Cc3ccccc3)NC(=O)[C@H](C(C)C)NC(=O)[C@H](CCCNC(=N)N)NC(=O)[C@H](Cc3ccccc3)NC(=O)[C@H](C(C)C)NC2=O)C[C@H]2O[C@]1(C)n1c3ccccc3c3c4c(c5c6ccccc6n2c5c31)C(=O)NC4 ({Staurosporine-Suc-βAla-βAla-βAla-βAla-βAla-βAla-βAla}-[Dap]VFRVFGD-NH2; lactam 1-8)
[13]
  Activity: 100%
[14]
  Activity: 5.5%
[15]
  Activity: 98%
[16]
  Activity: 100%
